One assay has as its target Glutamate receptor 3 (Rattus norvegicus, UniProt P19492). The experiment in a line: Antagonist activity at rat homomeric recombinant GluR3 expressed in HEK293 cells assessed as inhibition of intracellular calcium concentration by FLIPR assay. The format is functional, cell-based. Summed up: (§1)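 AMPA-subunit HEK293 lines were grown with 100 μg/mL SPD 502 in the medium. Cells were loaded with 2 μM Fluo-4-AM for 30 min at room temperature and washed into Na⁺-free Ringer at pH 7.4. All solutions contained 100 μM cyclothiazide. Test compound was preincubated 1.5 min before 25 μM Glu (final) was added. The Ca²⁺ rise was read by FLIPR at room temperature. Solvent (EtOH or DMSO) was ≤1.0%.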
In general terms: Calcium assays in cells follow changes in intracellular calcium, usually with a dye or a luminescent sensor.

A further assay addresses Glutamate receptor 2 (Rattus norvegicus, UniProt P19491). The experiment in a line: Antagonist activity at rat homomeric recombinant GluR2 expressed in HEK293 cells assessed as inhibition of intracellular calcium concentration by FLIPR assay. The format is functional, cell-based. In outline: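 Cells were loaded with 2 μM Fluo-4-AM for 30 min at room temperature and washed into Na⁺-free Ringer at pH 7.4. All solutions contained 100 μM cyclothiazide. The Ca²⁺ rise was read by FLIPR at room temperature. Solvent (EtOH or DMSO) was ≤1.0%.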

In assay [1] the target is T1, Glutamate receptor ionotropic, kainate 1 (Homo sapiens, UniProt P39086). Put plainly: Antagonist activity at human homomeric GluR5 expressed in HEK293 cells assessed as inhibition of intracellular calcium concentration by FLIPR assay. The format is functional, cell-based.
T1 sequence (P39086 whole entry): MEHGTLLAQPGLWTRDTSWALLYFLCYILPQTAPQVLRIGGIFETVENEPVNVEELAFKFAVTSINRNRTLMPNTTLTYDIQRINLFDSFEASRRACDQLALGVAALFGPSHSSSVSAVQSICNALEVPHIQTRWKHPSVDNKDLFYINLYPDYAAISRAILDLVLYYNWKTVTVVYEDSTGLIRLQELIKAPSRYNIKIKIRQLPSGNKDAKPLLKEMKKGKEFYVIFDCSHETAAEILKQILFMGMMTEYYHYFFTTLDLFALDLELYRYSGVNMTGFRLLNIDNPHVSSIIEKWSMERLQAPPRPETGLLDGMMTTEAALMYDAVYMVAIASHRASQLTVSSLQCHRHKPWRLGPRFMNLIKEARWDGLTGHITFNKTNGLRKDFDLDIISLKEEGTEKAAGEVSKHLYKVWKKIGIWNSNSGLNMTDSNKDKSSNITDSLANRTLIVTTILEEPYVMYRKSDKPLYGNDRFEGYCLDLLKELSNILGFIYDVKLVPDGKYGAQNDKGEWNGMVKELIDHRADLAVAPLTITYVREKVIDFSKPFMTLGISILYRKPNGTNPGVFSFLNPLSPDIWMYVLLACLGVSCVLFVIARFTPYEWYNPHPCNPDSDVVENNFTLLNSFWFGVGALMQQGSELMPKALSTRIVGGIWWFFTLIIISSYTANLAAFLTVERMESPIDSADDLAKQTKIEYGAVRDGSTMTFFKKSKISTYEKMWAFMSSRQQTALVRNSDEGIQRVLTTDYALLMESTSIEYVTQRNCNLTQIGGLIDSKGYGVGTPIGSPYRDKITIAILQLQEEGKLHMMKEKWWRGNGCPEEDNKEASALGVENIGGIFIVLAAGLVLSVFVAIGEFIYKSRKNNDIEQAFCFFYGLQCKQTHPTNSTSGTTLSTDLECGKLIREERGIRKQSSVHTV
Assay [2] has as its target Glutamate receptor ionotropic, kainate 2 (Homo sapiens, UniProt Q13002). The experiment in a line: Antagonist activity at human homomeric GluR6 expressed in HEK293 cells assessed as inhibition of intracellular calcium concentration by FLIPR assay. The format is functional, cell-based. In outline: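 Stably transfected HEK293 cells were grown in DMEM with 10% FCS at 37 °C. Cells were plated on PEI-coated plates 24 h before loading with 2 μM Fluo-4-AM for 60 min at room temperature, then washed into Na⁺-free Ringer at pH 7.4. Test compound was preincubated 1.5 min, then 0.2 μM domoic acid (final) was added. The Ca²⁺ rise was read by FLIPR (ex 488 nm, em 510–570 nm). IC50 reported.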

Assay [3] deals with Glutamate receptor 1 (Rattus norvegicus) (UniProt P19490). The experiment in a line: Antagonist activity at rat homomeric recombinant GluR1 expressed in HEK293 cells assessed as inhibition of intracellular calcium concentration at 30 uM by FLIPR assay. The format is functional, cell-based. In outline:
as §1

In assay [4] the target is T1, Glutamate receptor ionotropic, kainate 1. Put plainly: Displacement of [3HATPA from human recombinant GluR5. In outline: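 GluR5 HEK293 membranes were washed in 50 mM Tris-HCl (pH 7.1) at 0–4 °C and centrifuged at 27000g. 46–84 μg protein was incubated with 3 nM [³H]ATPA for 60 min at 2 °C. Nonspecific binding was defined with 0.6 mM Glu. Binding was stopped by rapid filtration and counted by liquid scintillation. Compounds were tested at 3–30 μM.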

The target of assay [5] is Glutamate receptor 4 (Rattus norvegicus) (UniProt P19493). Put plainly: Antagonist activity at rat homomeric recombinant GluR4 expressed in HEK293 cells assessed as inhibition of intracellular calcium concentration at 30 uM by FLIPR assay. It is filed as functional, cell-based. In outline:
as §1

For assay [6], the target named is Glutamate receptor 2 (Rattus norvegicus) (UniProt P19491). Put plainly: Antagonist activity at rat homomeric recombinant GluR2 expressed in HEK293 cells assessed as inhibition of intracellular calcium concentration at 30 uM by FLIPR assay. The format is functional, cell-based. Summed up:
as §1

In another assay the test system is Mus musculus. Put plainly: Effect on ATPA-induced rigidity in mouse dosed intravenously 30 mins before ATPA administration. The note with it: iv. The format is functional. In outline:
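Female NMRI mice (20–25 g) received test substance iv (n = 8 per dose) 30 min before iv ATPA at 30 mg/kg. ATPA was given at 3 mg/mL in saline, pH 7. Rigidity was scored 30 min after ATPA as loss of righting and lack of movement on a 45° grid. Results were taken as the percent of mice rigid, and ED50 was derived.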

Another assay has as its target Glutamate receptor 4 (Rattus norvegicus, UniProt P19493). Put plainly: Antagonist activity at rat homomeric recombinant GluR4 expressed in HEK293 cells assessed as inhibition of intracellular calcium concentration by FLIPR assay. It is filed as functional, cell-based. Summed up:
as §1

In another assay the target is Glutamate receptor 1 (Rattus norvegicus, UniProt P19490). The experiment in a line: Antagonist activity at rat homomeric recombinant GluR1 expressed in HEK293 cells assessed as inhibition of intracellular calcium concentration by FLIPR assay. The format is functional, cell-based. Summed up: as §1
Sequence of Glutamate receptor 1 (P19490 whole entry): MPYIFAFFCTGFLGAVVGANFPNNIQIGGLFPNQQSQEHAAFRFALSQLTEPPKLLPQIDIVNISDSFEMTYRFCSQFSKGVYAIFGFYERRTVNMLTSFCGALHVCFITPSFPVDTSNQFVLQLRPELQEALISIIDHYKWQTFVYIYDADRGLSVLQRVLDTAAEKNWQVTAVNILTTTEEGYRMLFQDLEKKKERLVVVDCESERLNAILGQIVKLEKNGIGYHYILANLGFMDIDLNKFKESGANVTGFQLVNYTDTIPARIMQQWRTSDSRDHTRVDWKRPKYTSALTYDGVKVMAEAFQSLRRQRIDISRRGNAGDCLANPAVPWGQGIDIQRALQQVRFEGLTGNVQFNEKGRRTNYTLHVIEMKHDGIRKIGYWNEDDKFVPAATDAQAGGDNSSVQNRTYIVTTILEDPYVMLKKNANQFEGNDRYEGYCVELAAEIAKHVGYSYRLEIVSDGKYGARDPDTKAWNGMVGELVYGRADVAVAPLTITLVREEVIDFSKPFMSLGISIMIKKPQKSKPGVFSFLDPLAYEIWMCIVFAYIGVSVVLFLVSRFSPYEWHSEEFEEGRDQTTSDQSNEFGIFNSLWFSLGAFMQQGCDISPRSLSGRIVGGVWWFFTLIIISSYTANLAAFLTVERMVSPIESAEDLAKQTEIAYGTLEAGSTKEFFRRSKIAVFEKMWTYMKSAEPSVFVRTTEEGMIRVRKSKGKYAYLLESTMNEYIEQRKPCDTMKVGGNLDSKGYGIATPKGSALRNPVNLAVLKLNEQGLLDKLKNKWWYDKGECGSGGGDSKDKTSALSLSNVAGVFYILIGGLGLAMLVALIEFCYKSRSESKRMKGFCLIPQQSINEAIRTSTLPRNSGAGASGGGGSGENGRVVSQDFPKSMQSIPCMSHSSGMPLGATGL
For assay [7], the target named is Glutamate receptor 3 (Rattus norvegicus) (UniProt P19492). The experiment in a line: Antagonist activity at rat homomeric recombinant GluR3 expressed in HEK293 cells assessed as inhibition of intracellular calcium concentration at 30 uM by FLIPR assay. The format is functional, cell-based. Summed up: as §1
Sequence of Glutamate receptor 3 (Rattus norvegicus) (P19492 whole entry): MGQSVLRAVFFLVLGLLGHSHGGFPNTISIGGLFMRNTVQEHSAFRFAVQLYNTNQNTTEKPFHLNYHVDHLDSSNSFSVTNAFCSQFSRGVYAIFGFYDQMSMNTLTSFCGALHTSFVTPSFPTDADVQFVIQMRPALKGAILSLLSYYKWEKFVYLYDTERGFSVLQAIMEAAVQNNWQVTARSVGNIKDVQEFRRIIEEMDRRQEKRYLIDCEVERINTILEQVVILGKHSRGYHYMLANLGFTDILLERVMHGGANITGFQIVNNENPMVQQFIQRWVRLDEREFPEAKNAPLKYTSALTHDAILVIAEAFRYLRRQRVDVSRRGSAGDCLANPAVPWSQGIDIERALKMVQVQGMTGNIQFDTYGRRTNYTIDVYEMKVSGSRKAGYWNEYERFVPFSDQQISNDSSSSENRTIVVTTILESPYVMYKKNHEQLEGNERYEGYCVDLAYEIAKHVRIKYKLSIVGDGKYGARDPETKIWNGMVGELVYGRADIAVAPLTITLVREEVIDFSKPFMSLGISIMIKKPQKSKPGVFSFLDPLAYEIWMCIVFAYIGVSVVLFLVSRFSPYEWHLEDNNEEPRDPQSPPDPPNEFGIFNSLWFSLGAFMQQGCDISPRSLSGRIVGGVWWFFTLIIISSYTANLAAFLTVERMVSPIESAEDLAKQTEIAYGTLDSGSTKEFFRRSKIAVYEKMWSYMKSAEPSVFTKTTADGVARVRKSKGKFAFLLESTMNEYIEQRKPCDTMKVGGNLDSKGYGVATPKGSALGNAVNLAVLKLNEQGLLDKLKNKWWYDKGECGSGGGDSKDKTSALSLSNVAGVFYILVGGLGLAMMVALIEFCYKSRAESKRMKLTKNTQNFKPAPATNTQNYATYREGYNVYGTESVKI

The source made the active and inactive calls. The calls are words filed in the database; no cut-off is given here.

Sequence of Glutamate receptor 1 (Rattus norvegicus) (P19490 whole entry): as the sequence (P19490 whole entry) above
Sequence of Glutamate receptor 4 (P19493 whole entry): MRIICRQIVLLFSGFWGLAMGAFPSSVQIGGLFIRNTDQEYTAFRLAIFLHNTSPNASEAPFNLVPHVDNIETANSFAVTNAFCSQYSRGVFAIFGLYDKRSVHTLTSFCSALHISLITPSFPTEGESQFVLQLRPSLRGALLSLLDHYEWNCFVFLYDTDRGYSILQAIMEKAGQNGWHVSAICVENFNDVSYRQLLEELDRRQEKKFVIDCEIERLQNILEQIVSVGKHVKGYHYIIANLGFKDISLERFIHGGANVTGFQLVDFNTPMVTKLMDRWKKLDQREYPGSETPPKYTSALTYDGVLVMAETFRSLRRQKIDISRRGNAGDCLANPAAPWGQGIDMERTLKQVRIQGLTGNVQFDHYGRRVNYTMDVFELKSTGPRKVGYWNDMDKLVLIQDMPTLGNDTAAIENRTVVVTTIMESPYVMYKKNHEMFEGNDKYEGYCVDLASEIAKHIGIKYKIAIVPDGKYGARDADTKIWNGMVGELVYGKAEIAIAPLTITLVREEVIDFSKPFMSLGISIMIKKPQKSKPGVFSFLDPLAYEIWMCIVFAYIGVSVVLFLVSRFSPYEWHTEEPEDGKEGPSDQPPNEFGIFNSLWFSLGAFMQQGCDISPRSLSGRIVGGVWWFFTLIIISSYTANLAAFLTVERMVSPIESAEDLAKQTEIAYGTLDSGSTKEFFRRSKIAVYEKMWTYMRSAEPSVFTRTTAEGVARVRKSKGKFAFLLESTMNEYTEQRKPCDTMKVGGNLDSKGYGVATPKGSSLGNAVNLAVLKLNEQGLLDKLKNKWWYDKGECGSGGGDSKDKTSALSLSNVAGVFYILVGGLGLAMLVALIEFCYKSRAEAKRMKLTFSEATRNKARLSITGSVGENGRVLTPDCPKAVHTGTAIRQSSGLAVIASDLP
Sequence of Glutamate receptor 4 (Rattus norvegicus) (P19493 whole entry): as above
Sequence of Glutamate receptor 3 (P19492 whole entry): as the sequence (P19492 whole entry) above
Sequence of Glutamate receptor ionotropic, kainate 2 (Q13002 whole entry): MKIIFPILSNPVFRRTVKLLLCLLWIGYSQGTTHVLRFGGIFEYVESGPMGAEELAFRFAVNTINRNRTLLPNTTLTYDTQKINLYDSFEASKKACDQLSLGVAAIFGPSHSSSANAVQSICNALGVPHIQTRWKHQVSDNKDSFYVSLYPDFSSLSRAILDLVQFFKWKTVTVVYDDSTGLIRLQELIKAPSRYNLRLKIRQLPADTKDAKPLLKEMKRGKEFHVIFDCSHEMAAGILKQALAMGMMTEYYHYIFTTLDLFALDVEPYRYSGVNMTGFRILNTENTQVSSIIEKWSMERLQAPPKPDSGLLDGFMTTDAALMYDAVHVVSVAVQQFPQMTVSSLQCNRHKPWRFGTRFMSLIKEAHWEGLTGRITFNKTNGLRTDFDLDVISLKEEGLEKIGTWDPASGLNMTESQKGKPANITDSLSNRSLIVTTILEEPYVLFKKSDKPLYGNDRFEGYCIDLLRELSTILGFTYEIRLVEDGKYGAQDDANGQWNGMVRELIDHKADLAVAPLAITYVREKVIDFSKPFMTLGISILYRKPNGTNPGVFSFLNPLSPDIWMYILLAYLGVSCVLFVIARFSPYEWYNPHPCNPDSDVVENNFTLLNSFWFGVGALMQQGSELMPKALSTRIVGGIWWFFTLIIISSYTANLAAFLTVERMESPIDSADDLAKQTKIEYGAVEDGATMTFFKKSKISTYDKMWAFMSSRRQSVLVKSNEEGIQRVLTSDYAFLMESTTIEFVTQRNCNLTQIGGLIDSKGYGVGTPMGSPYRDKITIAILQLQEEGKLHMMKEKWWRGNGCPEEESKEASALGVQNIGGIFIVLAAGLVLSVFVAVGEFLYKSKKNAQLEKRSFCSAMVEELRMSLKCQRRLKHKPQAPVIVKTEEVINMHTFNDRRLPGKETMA

On to `O=C(Nc1cccc(Br)c1)Nc1cc(Cl)ccc1-c1nnn[nH]1`, for which the IC50 at Glutamate receptor 3 was greater than 100 µM; on Glutamate receptor 2, greater than 100 µM; in [1], 2 µM; in assay [2], greater than 10 µM; in assay [4], greater than 30 µM; at Glutamate receptor 4 it was greater than 100 µM. For the same molecule, the concentration for half-maximal inhibition (IC50) at Glutamate receptor 1 was greater than 100 µM. Further, the result in [3], in assay [5], in assay [6] and in assay [7] was inactive. In the assay with Mus musculus, this molecule showed an ED50 of 5.5 mg/kg.

In the case of `N#Cc1ccc(Cl)cc1NC(=O)Nc1cccc(C(F)(F)F)c1`, the IC50 in assay [1] is greater than 3 µM.

Consider `O=C(Nc1cccc(Br)c1)Nc1cc(Cl)ccc1C(=O)O`, for which the IC50 on Glutamate receptor 3, on Glutamate receptor 2, on Glutamate receptor 4 and at Glutamate receptor 1 was greater than 100 µM in each case. In addition, the result in [3], in assay [5], in assay [6] and in [7] was inactive.

Consider `COC(=O)c1ccc(Cl)cc1NC(=O)Nc1cccc(Br)c1`, for which the half-maximal inhibitory concentration (IC50) in assay [1] is greater than 30 µM.

In the case of `O=C(Nc1cccc(Br)c1)Oc1cc(Cl)ccc1C(=O)O`, in assay [1], the IC50 was greater than 30 µM.

Consider `O=C(Nc1cccc(Br)c1)Nc1cc(Cl)ccc1S(=O)(=O)O`, for which the IC50 was greater than 100 µM on Glutamate receptor 3; greater than 100 µM on Glutamate receptor 2; 1.5 µM in assay [1]; 37 µM in assay [2]; greater than 30 µM in assay [4]; greater than 100 µM at Glutamate receptor 4. For the same molecule, at Glutamate receptor 1, the IC50 is greater than 100 µM. In the assay on Mus musculus, this molecule had an ED50 of 29 mg/kg.

For `O=C(Nc1cccc(C(F)(F)F)c1)Nc1cc(Cl)ccc1[N+](=O)[O-]`, the IC50 in assay [1] was greater than 3 µM.

As for `O=C(Nc1ccc2ccccc2c1)Nc1cc(Cl)ccc1C(=O)O`, the IC50 at Glutamate receptor 3, at Glutamate receptor 4 and at Glutamate receptor 1 was greater than 100 µM throughout. The result in [3], in assay [5], in assay [6] and in assay [7] was inactive. Besides, the ED50 in the assay with Mus musculus is greater than 30 mg/kg.

`O=C(O)CCc1ccc(Cl)cc1NC(=O)Nc1cccc(Br)c1`: the IC50 in [1] is greater than 30 µM.

`O=C(Nc1cccc(Br)c1)n1[nH]c(=O)c2ccc(Cl)cc21`: in assay [1], the IC50 is greater than 50 µM.

For the molecule `O=C(Nc1cccc(C(F)(F)F)c1)Nc1cc(Cl)ccc1O`, in assay [1], the IC50 was greater than 30 µM.

As to `O=C(O)c1ccc(Cl)cc1Nc1c(Nc2cccc(Br)c2)c(=O)c1=O`, the IC50 in [1] is greater than 30 µM.

Consider `O=C(Nc1cccc(C(F)(F)F)c1)Nc1cc(Cl)ccc1CO`, for which the IC50 in [1] is greater than 10 µM.

In the case of `O=C(Nc1cccc(Br)c1)Nc1cc(Cl)ccc1[N+](=O)[O-]`, the 50% inhibitory concentration (IC50) in [1] was greater than 3 µM.

With `O=C(Nc1cccc(Br)c1)Nc1cc(Cl)ccc1-c1nc(=O)o[nH]1`, the IC50 at Glutamate receptor 3 is greater than 100 µM; on Glutamate receptor 2, greater than 100 µM; in assay [1] it was 4.6 µM; in assay [2] it was greater than 30 µM; in [4] it was greater than 30 µM; on Glutamate receptor 4, greater than 100 µM. Moreover, the IC50 at Glutamate receptor 1 was greater than 100 µM. Besides, the outcome in [3], in [5], in assay [6] and in assay [7] was inactive. This molecule displayed an ED50 in the assay with Mus musculus greater than 100 mg/kg.

For the molecule `O=C(O)Cc1ccc(Cl)cc1NC(=O)Nc1cccc(Br)c1`, the IC50 at Glutamate receptor 3 was greater than 100 µM; on Glutamate receptor 2, greater than 100 µM; in assay [1], 3.6 µM; in assay [2] it was greater than 50 µM; in assay [4] it was greater than 30 µM; on Glutamate receptor 4, greater than 100 µM. Also, the half-inhibitory concentration (IC50) on Glutamate receptor 1 is greater than 100 µM. In addition, the outcome in assay [3], in assay [5], in [6] and in assay [7] was inactive. Further, the ED50 in the assay on Mus musculus is greater than 30 mg/kg.

On to `Nc1ccc(Cl)cc1NC(=O)Nc1cccc(C(F)(F)F)c1`, for which the IC50 in assay [1] is greater than 30 µM.

What is called IC50 is the concentration that inhibits the measured activity by half. Broadly, the ED50 is the dose that gives a 50% effect, or the effect in half of the subjects. A high value points to weaker potency.

Source of the values: ChEMBL document CHEMBL1149316, “Bioisosteric modifications of 2-arylureidobenzoic acids: selective noncompetitive antagonists for the homomeric kainate receptor subtype GluR5” (J Med Chem, 2004).
